{"source": "ChEMBL document CHEMBL3044956", "about": "“Nematicidal and antifungal activities of annonaceous acetogenins from Annona squamosa against various plant pathogens” (J Agric Food Chem, 2011)", "key": {"Blumeria hordei [1]": {"tested_on": "Blumeria hordei", "assay": "In vivo antifungal activity against Blumeria graminis f. sp. hordei infected barley seedlings assessed as control of barley powdery mildew disease development at 125 ug/ml treated 1 day before spore inoculation measured 3-7 days after inoculation", "assay_type": "functional", "method_in_brief": "(§1)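 Potted seedlings sprayed to runoff with material dissolved in MeOH and diluted in 0.025% Tween 20 (5% MeOH); controls got the Tween/MeOH solution alone. Inoculated with spores or mycelial suspension 1 day later. Infected leaf or sheath area rated 3–7 days after inoculation; % control = 100(A−B)/A. Randomized complete block design, three replicates, run in duplicate; Tukey HSD.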"}, "Phytophthora infestans [2]": {"tested_on": "Phytophthora infestans", "assay": "In vivo antifungal activity against Phytophthora infestans zoospores infected tomato seedlings assessed as control of tomato late blight disease development treated 1 day before spore inoculation measured 3 days after inoculation", "assay_type": "functional, organism-based", "method_in_brief": "as §1"}, "Blumeria hordei [3]": {"tested_on": "Blumeria hordei", "assay": "In vivo antifungal activity against Blumeria graminis f. sp. hordei infected barley seedlings assessed as control of barley powdery mildew disease development at 500 ug/ml treated 1 day before spore inoculation measured 3-7 days after inoculation", "assay_type": "functional", "method_in_brief": "as §1"}, "Pyricularia oryzae [4]": {"tested_on": "Pyricularia oryzae", "assay": "In vivo antifungal activity against Magnaporthe oryzae infected rice seedlings assessed as control of rice blast disease development at 250 ug/ml treated 1 day before spore inoculation measured 3-7 days after inoculation", "assay_type": "functional", "method_in_brief": "as §1"}, "Puccinia recondita [5]": {"tested_on": "Puccinia recondita", "assay": "In vivo antifungal activity against Puccinia recondita infected wheat seedlings assessed as reduction in wheat leaf rust disease symptoms development at 125 ug/ml treated 1 day before spore inoculation measured 7 days after inoculation", "assay_type": "functional", "set-up": "scale not given: the % may be the effect or the level left", "method_in_brief": "as §1"}, "Meloidogyne incognita [6]": {"tested_on": "Meloidogyne incognita", "assay": "Nematicidal activity against second juvenile stage (J2) of Meloidogyne incognita (root-knot nematode) assessed as mortality incubated in the dark at 28 degC after 2 days by light microscopy (benficial crop Tomato)", "assay_type": "functional", "settings": "48 h", "method_in_brief": "(§2)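 M. incognita eggs taken from infected tomato roots with hypochlorite and J2s hatched in Baermann funnels at 28 °C. J2s from the first 3 days kept in 0.01% Tween 20 water and used within 24 h. About 100 J2s per well; stock added 1:100 in DMSO or MeOH (≤1%). Plates kept shaking in the dark at 28 °C, scored by microscope at 1, 2 and 3 days. Mortality Abbott-corrected. Two runs, three replicates each.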"}, "Phytophthora infestans [7]": {"tested_on": "Phytophthora infestans", "assay": "Antifungal activity against Phytophthora infestans assessed as inhibition of sporangium germination incubated at 20 degC for 24 hr by light microscopy", "assay_type": "functional, organism-based", "method_in_brief": "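Sporangium germination: compounds serially diluted in MeOH (12500 to 391 μg/mL as stock series), sporangia incubated 24 h at 20 °C. About 100 sporangia per replicate scored for germination by light microscope. Experiment repeated, mean ± SD. IC50 by probit.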"}, "Pyricularia oryzae [8]": {"tested_on": "Pyricularia oryzae", "assay": "In vivo antifungal activity against Magnaporthe oryzae infected rice seedlings assessed as control of rice blast disease development at 500 ug/ml treated 1 day before spore inoculation measured 3-7 days after inoculation", "assay_type": "functional", "method_in_brief": "as §1"}, "Meloidogyne incognita [9]": {"tested_on": "Meloidogyne incognita", "assay": "Nematicidal activity against second juvenile stage (J2) of Meloidogyne incognita (root-knot nematode) assessed as mortality at 11 ug/ml incubated in the dark at 28 degC within 2 hr by light microscopy (benficial crop Tomato)", "assay_type": "functional"}, "Rhizoctonia solani [10]": {"tested_on": "Rhizoctonia solani", "assay": "In vivo antifungal activity against Rhizoctonia solani infected rice seedlings assessed as control of rice sheath blight disease development at 500 ug/ml treated 1 day before spore inoculation measured 3-7 days after inoculation", "assay_type": "functional", "method_in_brief": "as §1"}, "Meloidogyne incognita [11]": {"tested_on": "Meloidogyne incognita", "assay": "Nematicidal activity against second juvenile stage (J2) of Meloidogyne incognita (root-knot nematode) assessed as mortality incubated in the dark at 28 degC after 1 day by light microscopy (benficial crop Tomato)", "assay_type": "functional", "settings": "24 h", "method_in_brief": "as §2"}, "Botrytis cinerea [12]": {"tested_on": "Botrytis cinerea", "assay": "In vivo antifungal activity against Botryotinia fuckeliana infected in tomato seedlings assessed as control of tomato gray mold disease development at 500 ug/ml treated 1 day before spore inoculation measured 3-7 days after inoculation", "assay_type": "functional", "method_in_brief": "as §1"}, "Rhizoctonia solani [13]": {"tested_on": "Rhizoctonia solani", "assay": "In vivo antifungal activity against Rhizoctonia solani infected rice seedlings assessed as control of rice sheath blight disease development at 250 ug/ml treated 1 day before spore inoculation measured 3-7 days after inoculation", "assay_type": "functional", "method_in_brief": "as §1"}, "Phytophthora infestans [14]": {"tested_on": "Phytophthora infestans", "assay": "Antifungal activity against Phytophthora infestans assessed as inhibition of radial mycelial growth at 11.11 to 900 ug/ml incubated at 20 degC for 5 to 7 days by poison plate assay", "assay_type": "functional", "method_in_brief": "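Poison-plate assay: material in MeOH added 1:100 to V8-agar at 50 °C, 2 mL per well of six-well plates, centre-inoculated with a 5 mm plug from the colony margin. Incubated at 20 °C until control growth reached the edge. Controls were 1% MeOH. Read as % inhibition of radial growth. Two runs, four replicates each. IC50 by probit.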"}, "Rhizoctonia solani [15]": {"tested_on": "Rhizoctonia solani", "assay": "In vivo antifungal activity against Rhizoctonia solani infected rice seedlings assessed as control of rice sheath blight disease development at 125 ug/ml treated 1 day before spore inoculation measured 3-7 days after inoculation", "assay_type": "functional", "method_in_brief": "as §1"}, "Blumeria hordei [16]": {"tested_on": "Blumeria hordei", "assay": "In vivo antifungal activity against Blumeria graminis f. sp. hordei infected barley seedlings assessed as control of barley powdery mildew disease development at 250 ug/ml treated 1 day before spore inoculation measured 3-7 days after inoculation", "assay_type": "functional", "method_in_brief": "as §1"}, "[17]": {"tested_on": "Bursaphelenchus xylophilus", "assay": "Nematicidal activity against second juvenile stage (J2) of Bursaphelenchus xylophilus assessed as mortality after 2 days by microtiter plate assay method (Beneficial crop Pine)", "assay_type": "functional", "settings": "48 h", "method_in_brief": "(§3)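 Pine wood nematodes reared on B. cinerea mycelia on PDA for 7 days at 28 °C. J2s collected in 0.01% Triton X-100 water and tested in microtiter plates. Compounds in DMSO or MeOH, solvent ≤1%; solvent-only controls. Concentrations 0.004–1 μg/mL. Mortality Abbott-corrected; LC50 by probit. Two runs, three replicates each.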"}, "Botrytis cinerea [18]": {"tested_on": "Botrytis cinerea", "assay": "In vivo antifungal activity against Botryotinia fuckeliana infected in tomato seedlings assessed as control of tomato gray mold disease development at 250 ug/ml treated 1 day before spore inoculation measured 3-7 days after inoculation", "assay_type": "functional", "method_in_brief": "as §1"}, "Colletotrichum coccodes [19]": {"tested_on": "Colletotrichum coccodes", "assay": "In vivo antifungal activity against Colletotrichum coccodes infected red pepper seedlings assessed as control of red pepper anthracnose development at 500 ug/ml treated 1 day before spore inoculation measured 3-7 days after inoculation", "assay_type": "functional", "method_in_brief": "as §1"}, "Puccinia recondita [20]": {"tested_on": "Puccinia recondita", "assay": "In vivo antifungal activity against Puccinia recondita infected wheat seedlings assessed as reduction in wheat leaf rust disease symptoms development at 500 ug/ml treated 1 day before spore inoculation measured 7 days after inoculation", "assay_type": "functional", "set-up": "scale not given: the % may be the effect or the level left", "method_in_brief": "as §1"}, "Meloidogyne incognita [21]": {"tested_on": "Meloidogyne incognita", "assay": "Nematicidal activity against second juvenile stage (J2) of Meloidogyne incognita (root-knot nematode) assessed as mortality incubated in the dark at 28 degC after 3 days by light microscopy (benficial crop Tomato)", "assay_type": "functional", "settings": "72 h", "method_in_brief": "as §2"}, "Botrytis cinerea [22]": {"tested_on": "Botrytis cinerea", "assay": "In vivo antifungal activity against Botryotinia fuckeliana infected in tomato seedlings assessed as control of tomato gray mold disease development at 125 ug/ml treated 1 day before spore inoculation measured 3-7 days after inoculation", "assay_type": "functional", "method_in_brief": "as §1"}, "Pyricularia oryzae [23]": {"tested_on": "Pyricularia oryzae", "assay": "In vivo antifungal activity against Magnaporthe oryzae infected rice seedlings assessed as control of rice blast disease development at 125 ug/ml treated 1 day before spore inoculation measured 3-7 days after inoculation", "assay_type": "functional", "method_in_brief": "as §1"}, "Puccinia recondita [24]": {"tested_on": "Puccinia recondita", "assay": "In vivo antifungal activity against Puccinia recondita infected wheat seedlings assessed as reduction in wheat leaf rust disease symptoms development at 250 ug/ml treated 1 day before spore inoculation measured 7 days after inoculation", "assay_type": "functional", "set-up": "scale not given: the % may be the effect or the level left", "method_in_brief": "as §1"}, "[25]": {"tested_on": "Bursaphelenchus xylophilus", "assay": "Nematicidal activity against second juvenile stage (J2) of Bursaphelenchus xylophilus assessed as mortality at >0.33 ug/ml after 2 days by microtiter plate assay method (Beneficial crop Pine)", "assay_type": "functional", "method_in_brief": "as §3"}, "Phytophthora infestans [26]": {"tested_on": "Phytophthora infestans", "assay": "Antifungal activity against Phytophthora infestans assessed as inhibition of zoospore germination incubated in the dark at 20 degC for 24 hr by light microscopy", "assay_type": "functional, organism-based", "method_in_brief": "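Zoospores released by chilling sporangia 1 h at 4 °C, then filtered to remove sporangia. Test solution in MeOH mixed 1:100 with the suspension (1% MeOH control), loaded onto hole-slide glasses and kept humid at 20 °C for 24 h in the dark. Germinated cells counted per hole by light microscope. Experiment repeated, mean ± SD.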"}, "Colletotrichum coccodes [27]": {"tested_on": "Colletotrichum coccodes", "assay": "In vivo antifungal activity against Colletotrichum coccodes infected red pepper seedlings assessed as control of red pepper anthracnose development at 250 ug/ml treated 1 day before spore inoculation measured 3-7 days after inoculation", "assay_type": "functional", "method_in_brief": "as §1"}}, "data": [{"compound": "CCCCCCCCCC[C@H](O)[C@H]1CC[C@H]([C@H]2CC[C@H]([C@H](O)CCCCCCCCCC[C@@H](O)CC3=C[C@H](C)OC3=O)O2)O1", "note": "(relative stereo) [REL-SQUAMOCIN-G]", "values": [{"measurement": "Activity", "setting": "Blumeria hordei [1]", "result": 0, "unit": "%"}, {"measurement": "Activity", "setting": "Phytophthora infestans [2]", "result": "Dose-dependent effect"}, {"measurement": "Activity", "setting": "Blumeria hordei [3]", "result": 0, "unit": "%"}, {"measurement": "Activity", "setting": "Pyricularia oryzae [4]", "result": 18.8, "unit": "%"}, {"measurement": "Activity", "setting": "Puccinia recondita [5]", "result": 0, "unit": "%"}, {"measurement": "LC50", "setting": "Meloidogyne incognita [6]", "result": 0.339, "unit": "µg/mL"}, {"measurement": "IC50", "setting": "Phytophthora infestans [7]", "result": 1.43, "unit": "µg/mL"}, {"measurement": "inhibition", "setting": "Phytophthora infestans [7]", "result": "Dose-dependent effect"}, {"measurement": "Activity", "setting": "Pyricularia oryzae [8]", "result": 18.8, "unit": "%"}, {"measurement": "mortality at 11 µg/mL", "setting": "Meloidogyne incognita [9]", "result": 100, "unit": "%"}, {"measurement": "Activity", "setting": "Rhizoctonia solani [10]", "result": 0, "unit": "%"}, {"measurement": "LC50", "setting": "Meloidogyne incognita [11]", "result": 0.864, "unit": "µg/mL"}, {"measurement": "Activity", "setting": "Botrytis cinerea [12]", "result": 0, "unit": "%"}, {"measurement": "Activity", "setting": "Rhizoctonia solani [13]", "result": 0, "unit": "%"}, {"measurement": "growth inhibition (GI)", "setting": "Phytophthora infestans [14]", "result": 31, "unit": "%"}, {"measurement": "Activity", "setting": "Rhizoctonia solani [15]", "result": 11.8, "unit": "%"}, {"measurement": "Activity", "setting": "Blumeria hordei [16]", "result": 25, "unit": "%"}, {"measurement": "LC50", "setting": "[17]", "result": 8, "unit": "ng/mL"}, {"measurement": "Activity", "setting": "Botrytis cinerea [18]", "result": 20, "unit": "%"}, {"measurement": "Activity", "setting": "Colletotrichum coccodes [19]", "result": 0, "unit": "%"}, {"measurement": "Activity", "setting": "Puccinia recondita [20]", "result": 0, "unit": "%"}, {"measurement": "LC50", "setting": "Meloidogyne incognita [21]", "result": 0.287, "unit": "µg/mL"}, {"measurement": "Activity", "setting": "Botrytis cinerea [22]", "result": 20, "unit": "%"}, {"measurement": "Activity", "setting": "Pyricularia oryzae [23]", "result": 12.5, "unit": "%"}, {"measurement": "Activity", "setting": "Puccinia recondita [24]", "result": 0, "unit": "%"}, {"measurement": "mortality", "setting": "[25]", "result": 100, "unit": "%"}, {"measurement": "IC50", "setting": "Phytophthora infestans [26]", "result": 1.92, "unit": "µg/mL"}, {"measurement": "inhibition", "setting": "Phytophthora infestans [26]", "result": "Dose-dependent effect"}, {"measurement": "Activity", "setting": "Colletotrichum coccodes [27]", "result": 0, "unit": "%"}]}]}
